Source: ChEMBL document CHEMBL4229395, “Photoactivated 2,3-distyrylindoles kill multi-drug resistant bacteria” (Bioorg Med Chem Lett, 2018)
Calls of active or inactive are those of the source. The rule behind the calls is not given here.

Key:
[1] = tested on: Streptococcus pyogenes; assay: Bactericidal activity against Streptococcus pyogenes ATCC 8133 at 1 uM in presence of light; type: functional, organism-based
[2] = tested on: Klebsiella pneumoniae; assay: Bactericidal activity against carbapenem-resistant Klebsiella pneumoniae ATCC BAA-2146 at 5 uM in presence of light and polymyxin E; type: functional, organism-based
[3] = tested on: Pseudomonas aeruginosa; assay: Bactericidal activity against Pseudomonas aeruginosa ATCC BAA-2114 at 2 ug/ml in presence of light; type: functional, organism-based
[4] = tested on: Staphylococcus aureus; assay: Bactericidal activity against methicillin-resistant Staphylococcus aureus ATCC BAA-44 irradiated with white light for 2 mins and measured after overnight incubation by drip-streak plate method; type: functional, organism-based
Summary of the method: (§1)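 MRSA ATCC BAA-44 cells incubated with a range of compound concentrations, then irradiated for 2 min with a white-light lamp or kept in the dark. Colonies were counted at the dilution giving 30–300 colonies. Each experiment had 3 replicates and was repeated in 3 independent experiments.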

[5] = Dark toxicity against human MCF7 cells assessed as decrease in cell viability by MTT assay; type: cell-based
Summary of the method: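 MCF-7 breast adenocarcinoma cells were incubated with compound without light. Viability was read by MTT colorimetric assay, and IC50 was derived from the concentration–response.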

[6] = tested on: Streptococcus mutans; assay: Bactericidal activity against Streptococcus mutans Ward's 85W 2357 at 1 uM incubated under dark condition; type: ADME, organism-based
Summary of the method: (§2)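 Bacterial suspensions (about 10^8 CFU/mL) were incubated with the compound at a range of concentrations and kept in the dark, the unirradiated control for a 2 min white-light exposure. Samples were diluted 10-fold, drip-streaked on TSA and incubated overnight at 37 °C. Colonies were counted at the dilution giving 30–300 colonies.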

[7] = tested on: Enterococcus faecalis; assay: Bactericidal activity against Enterococcus faecalis ATCC 51299 at 1 uM in presence of light; type: functional, organism-based
[8] = tested on: Escherichia coli; assay: Bactericidal activity against Escherichia coli ATCC 25922 at 2 ug/ml in presence of light; type: functional, organism-based
[9] = tested on: Escherichia coli; assay: Bactericidal activity against Escherichia coli ATCC 25922 at 5 uM in presence of light; type: functional, organism-based
[10] = tested on: Staphylococcus aureus; assay: Disruption of cell membrane in methicillin-resistant Staphylococcus aureus ATCC BAA-44 in presence of light by scanning electron microscopic method; type: functional, organism-based
[11] = tested on: Klebsiella pneumoniae; assay: Bactericidal activity against carbapenem-resistant Klebsiella pneumoniae ATCC BAA-2146 at 5 uM incubated under dark condition in presence of polymyxin E; type: ADME, organism-based
[12] = tested on: Klebsiella pneumoniae; assay: Bactericidal activity against carbapenem-resistant Klebsiella pneumoniae ATCC BAA-2146 at 2 ug/ml in presence of light; type: functional, organism-based
[13] = tested on: Acinetobacter baumannii; assay: Bactericidal activity against Acinetobacter baumannii ATCC BAA1797 at 5 uM in presence of light and polymyxin E relative to control; type: functional
[14] = tested on: Escherichia coli; assay: Bactericidal activity against Escherichia coli ATCC 25922 at 5 uM in presence of light and polymyxin E relative to control; type: functional
[15] = tested on: Staphylococcus aureus; assay: Bactericidal activity against methicillin-resistant Staphylococcus aureus ATCC BAA-44 incubated under dark condition and measured after overnight incubation by drip-streak plate method; type: ADME, organism-based; conditions: in vitro; summary of the method: as §1
[16] = tested on: Streptococcus pyogenes; assay: Bactericidal activity against Streptococcus pyogenes ATCC 8133 at 1 uM incubated under dark condition; type: ADME, organism-based; summary of the method: as §2
[17] = tested on: Pseudomonas aeruginosa; assay: Bactericidal activity against Pseudomonas aeruginosa ATCC BAA-2114 at 5 uM in presence of light; type: functional, organism-based
[18] = tested on: Staphylococcus aureus; assay: Disruption of cell membrane in methicillin-resistant Staphylococcus aureus ATCC BAA-44 at 10 uM in presence of light by propidium iodide staining-based assay; type: functional, organism-based
Summary of the method: (§3)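 MRSA ATCC BAA-44 cells were treated with compound with or without light, then stained with propidium iodide. Red PI fluorescence marks membrane disruption; green fluorescence comes from the compound. Phenylarsine oxide was the positive control.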

[19] = tested on: Staphylococcus aureus; assay: Bactericidal activity against methicillin-resistant Staphylococcus aureus ATCC BAA-44 at 1 uM irradiated with white light through mask for 2 mins and measured after overnight incubation; type: functional, organism-based
Summary of the method: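 MRSA ATCC BAA-44 cells were pre-treated with compound at 1 μM and spread over an agar plate. The plate was irradiated with white light through a mask for 2 min, incubated overnight at 37 °C and photographed to show where colonies grew.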

[20] = tested on: Pseudomonas aeruginosa; assay: Bactericidal activity against Pseudomonas aeruginosa ATCC BAA-2114 at 5 uM in presence of light and polymyxin E; type: functional, organism-based
[21] = tested on: Escherichia coli; assay: Bactericidal activity against Escherichia coli ATCC 25922 at 5 uM incubated under dark condition; type: ADME, organism-based
[22] = tested on: Escherichia coli; assay: Bactericidal activity against Escherichia coli ATCC 25922 at 5 uM incubated under dark condition in presence of polymyxin E; type: ADME, organism-based
[23] = tested on: Staphylococcus aureus; assay: Disruption of cell membrane in methicillin-resistant Staphylococcus aureus ATCC BAA-44 incubated under dark condition by scanning electron microscopic method; type: organism-based
[24] = tested on: Enterococcus faecalis; assay: Bactericidal activity against Enterococcus faecalis ATCC 51299 at 1 uM incubated under dark condition; type: ADME, organism-based; summary of the method: as §2
[25] = tested on: Klebsiella pneumoniae; assay: Bactericidal activity against carbapenem-resistant Klebsiella pneumoniae ATCC BAA-2146 at 5 uM in presence of light; type: functional, organism-based
[26] = tested on: Acinetobacter baumannii; assay: Bactericidal activity against Acinetobacter baumannii ATCC BAA1797 at 1.25 ug/ml in presence of light; type: functional, organism-based
[27] = tested on: Staphylococcus aureus; assay: Bactericidal activity against Staphylococcus aureus ATCC 29213 at 1 uM in presence of light; type: functional, organism-based
[28] = tested on: Acinetobacter baumannii; assay: Bactericidal activity against Acinetobacter baumannii ATCC BAA1797 at 5 uM in presence of light; type: functional, organism-based
[29] = tested on: Pseudomonas aeruginosa; assay: Bactericidal activity against Pseudomonas aeruginosa ATCC BAA-2114 at 5 uM incubated under dark condition; type: ADME, organism-based
[30] = tested on: Staphylococcus aureus; assay: Disruption of cell membrane in methicillin-resistant Staphylococcus aureus ATCC BAA-44 at 10 uM incubated under dark condition by propidium iodide staining-based assay; type: organism-based; summary of the method: as §3
[31] = tested on: Streptococcus mutans; assay: Bactericidal activity against Streptococcus mutans Ward's 85W 2357 at 1 uM in presence of light; type: functional, organism-based
[32] = tested on: Klebsiella pneumoniae; assay: Bactericidal activity against carbapenem-resistant Klebsiella pneumoniae ATCC BAA-2146 at 5 uM incubated under dark condition; type: ADME, organism-based
[33] = tested on: Staphylococcus aureus; assay: Bactericidal activity against methicillin-resistant Staphylococcus aureus ATCC BAA1717 at 1 uM in presence of light; type: functional, organism-based
[34] = tested on: Staphylococcus aureus; assay: Bactericidal activity against methicillin-resistant Staphylococcus aureus ATCC BAA-44 at 0.1 uM irradiated with white light for 2 mins and measured after overnight incubation by drip-streak plate method relative to control; type: functional; summary of the method: as §1
[35] = Induction of singlet oxygen generation at 1210 nm; type: functional
[36] = tested on: Staphylococcus aureus; assay: Bactericidal activity against Staphylococcus aureus ATCC 29213 at 1 uM incubated under dark condition; type: ADME, organism-based
[37] = tested on: Acinetobacter baumannii; assay: Bactericidal activity against Acinetobacter baumannii ATCC BAA1797 at 5 uM incubated under dark condition; type: ADME, organism-based
[38] = tested on: Staphylococcus aureus; assay: Bactericidal activity against methicillin-resistant Staphylococcus aureus ATCC BAA-44 at 5 uM irradiated with white light for 2 mins and measured after overnight incubation by drip-streak plate method; type: functional, organism-based; summary of the method: as §1
[39] = tested on: Staphylococcus aureus; assay: Bactericidal activity against methicillin-resistant Staphylococcus aureus ATCC BAA-44 at 30 nM irradiated with white light for 2 mins and measured after overnight incubation by drip-streak plate method relative to control; type: functional; summary of the method: as §1
[40] = tested on: Escherichia coli; assay: Bactericidal activity against Escherichia coli ATCC 25922 at 2 ug/ml incubated under dark condition; type: ADME, organism-based
[41] = tested on: Pseudomonas aeruginosa; assay: Bactericidal activity against Pseudomonas aeruginosa ATCC BAA-2114 at 2 ug/ml incubated under dark condition; type: ADME, organism-based
[42] = tested on: Acinetobacter baumannii; assay: Bactericidal activity against Acinetobacter baumannii ATCC BAA1797 at 1.25 ug/ml incubated under dark condition; type: ADME, organism-based
[43] = tested on: Klebsiella pneumoniae; assay: Bactericidal activity against carbapenem-resistant Klebsiella pneumoniae ATCC BAA-2146 at 2 ug/ml incubated under dark condition; type: ADME, organism-based
[44] = Induction of singlet oxygen generation at 1285 nm at 10 uM; type: functional

In the case of `Clc1ccc(/C=C/c2[nH]c3ccccc3c2/C=C/c2ccc(Cl)cc2)cc1`, the Activity [1] is reported as “Active”, the Activity [2] is reported as “Active” and the Activity [3] is reported as “inactive”. For the same molecule, the Activity [4] was “Dose-dependent effect”, the IC50 [5] was 47 µM and the Activity [6] was “Non-Toxic”. For the same molecule, the Activity [7] was “Active”, the Activity [8] was “inactive” and the Activity [9] was “inactive”. The Activity [10] was “Active”, the Activity [11] was “Toxic” and the Activity [12] was “inactive”. For the same molecule, the Activity [13] was 7 deltalog10CFU/ml, the Activity [14] was 7 deltalog10CFU/ml and the Activity [15] was “Dose-dependent effect”. The Activity [16] was “Non-Toxic”, the Activity [17] was “inactive” and the Activity [18] was “Active”. The Activity [19] was “Active”, the Activity [20] was “Active” and the Activity [21] was “Non-Toxic”. The Activity [22] was “Toxic”, the Activity [23] was “Non-Toxic” and the Activity [24] was “Non-Toxic”. For the same molecule, the Activity [25] was “inactive”, the Activity [26] was “inactive” and the Activity [27] was “Active”. The Activity [28] was “inactive”, the Activity [29] was “Non-Toxic” and the Activity [30] was “Non-Toxic”. For the same molecule, the Activity [31] was “Active”, the Activity [32] was “Non-Toxic” and the Activity [33] was “Active”. For the same molecule, the Activity [34] was 5 deltalog10CFU/ml, the Activity [35] was “Dose-dependent effect” and the Activity [36] was “Non-Toxic”. For the same molecule, the Activity [37] was “Non-Toxic”.
In the case of `COc1ccc(/C=C/c2[nH]c3ccccc3c2/C=C/c2ccc(OC)cc2)cc1`, the Activity [38] is reported as “inactive”.
For `Clc1ccccc1/C=C/c1[nH]c2ccccc2c1/C=C/c1ccccc1Cl`, the Activity [38] was “Active”.
In the case of `C(=C\c1[nH]c2ccccc2c1/C=C/c1ccccc1)/c1ccccc1`, the “fold change (FC)” value [39] is reported as 5.
In the case of COLISTIN, the Activity [40] is reported as “Non-Toxic”, the Activity [41] is reported as “Non-Toxic” and the Activity [42] is reported as “Non-Toxic”. The Activity [43] was “Non-Toxic”.
In the case of `Fc1ccc(/C=C/c2[nH]c3ccccc3c2/C=C/c2ccc(F)cc2)cc1`, the Activity [38] is reported as “inactive”.
In the case of `O=C1OC2(c3cc(I)c(O)c(I)c3Oc3c2cc(I)c(O)c3I)c2c(Cl)c(Cl)c(Cl)c(Cl)c21`, the Activity [44] is reported as “Active”.
For `Clc1cccc(/C=C/c2[nH]c3ccccc3c2/C=C/c2cccc(Cl)c2)c1`, the Activity [38] was “inactive”.
Molecule `CN(C)[C@@H]1C(O)=C(C(N)=O)C(=O)[C@@]2(O)C(O)=C3C(=O)c4c(O)cccc4[C@@](C)(O)[C@H]3C[C@@H]12` [TETRACYCLINE] has an IC50 [5] of 41.6 µM.
Work on `CCn1cc(C(=O)O)c(=O)c2cc(F)c(N3CCNCC3)cc21` [NORFLOXACIN] yielded an IC50 [5] of 13.8 µM.
